Screening data (PubChem BioAssay)
ARFGAP1 inhibitor = inhibitors of rat ARFGAP1 | Q62848 | Arfgap1-stimulated ARF1 GTP hydrolysis, GDP FP detection | inhibition, % at 16.5 µM | 360,000 tested, 0.26% active;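 active = inhibition above a per-plate limit, mean inhibition of low control wells plus 3 SD, cut at about 25% in these data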;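 note: 0% = DMSO wells with enzyme and 100% = wells lacking Arfgap1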
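Repeats: one replicate per compound; assay system: rat Arfgap1 catalytic domain, aa 1-136; times: enzyme reaction 120 min at 25 °C after 20 min preincubation; detection: FP of antibody-bound GDP Alexa 633 tracer, ex 620/em 688 nm; benchmarks: high control wells lacking Arfgap1, low control full reaction with DMSO; reagent: human ARF1(Δ1-17)-GTP substrate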
GC-A act = GC-A (human) enzyme activation; P16066; HEK293 GC-A cells, cGMP TR-FRET, EC30 ANP; 0% at EC30 ANP, 100% saturating ANP; activation, % at 10 µM; 370,000 tested, 0.14% active; in the data active = activation above about 40%
Target sequence (P16066 whole entry, looked up): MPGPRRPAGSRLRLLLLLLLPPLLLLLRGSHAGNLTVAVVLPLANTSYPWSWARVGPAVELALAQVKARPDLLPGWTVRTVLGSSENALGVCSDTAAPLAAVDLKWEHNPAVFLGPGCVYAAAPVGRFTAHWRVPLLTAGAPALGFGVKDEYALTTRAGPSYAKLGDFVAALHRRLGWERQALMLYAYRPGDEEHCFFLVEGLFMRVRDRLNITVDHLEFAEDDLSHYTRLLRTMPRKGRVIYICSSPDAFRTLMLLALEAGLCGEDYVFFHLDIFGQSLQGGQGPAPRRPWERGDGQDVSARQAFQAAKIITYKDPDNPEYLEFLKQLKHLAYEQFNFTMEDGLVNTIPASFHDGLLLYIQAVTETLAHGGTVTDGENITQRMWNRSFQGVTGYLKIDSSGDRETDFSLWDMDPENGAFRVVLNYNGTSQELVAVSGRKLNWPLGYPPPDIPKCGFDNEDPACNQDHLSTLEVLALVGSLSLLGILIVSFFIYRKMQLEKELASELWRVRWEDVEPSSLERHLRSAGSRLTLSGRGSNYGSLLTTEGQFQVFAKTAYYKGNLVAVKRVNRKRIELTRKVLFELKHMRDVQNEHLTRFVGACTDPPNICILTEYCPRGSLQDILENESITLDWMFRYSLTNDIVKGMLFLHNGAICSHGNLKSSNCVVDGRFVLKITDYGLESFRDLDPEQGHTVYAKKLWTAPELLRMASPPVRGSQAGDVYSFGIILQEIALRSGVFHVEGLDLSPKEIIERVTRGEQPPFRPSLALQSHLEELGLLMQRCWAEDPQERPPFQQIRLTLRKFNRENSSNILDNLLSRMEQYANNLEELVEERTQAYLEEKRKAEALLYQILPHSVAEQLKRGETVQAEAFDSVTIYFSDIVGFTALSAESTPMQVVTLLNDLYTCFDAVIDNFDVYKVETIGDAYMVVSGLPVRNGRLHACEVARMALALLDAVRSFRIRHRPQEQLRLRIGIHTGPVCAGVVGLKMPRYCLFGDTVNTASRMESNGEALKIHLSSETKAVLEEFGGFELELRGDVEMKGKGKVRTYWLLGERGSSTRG
core dimer inh = HCV core protein dimerization inhibition. AID 1899. inhibition, % at 5 µM. 300,000 tested, 0.33% active. TR-FRET GST/Flag-core106 dimerization, 1536-well;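 active = inhibition above the mean of all tested compounds plus 3 SD, set per screening campaign, cut at about 45% in these data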
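Assay system: Tagged HCV core106 pair (GST and Flag) | Buffer or medium: KF-containing HEPES buffer, pH 7.45, DTT, CHAPS, BSA | Also added: Eu donor and XL665 acceptor anti-tag antibodies | Dosing: One concentration, 5 µM, in 0.5% DMSO | Timing: 4 h at 22.5 °C | Technique: TR-FRET 671 and 617 nm emission | Repeats: Singlicate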
NPR2 activator = GC-B (human) receptor activation. HEK293-GC-B cells, CNP EC30, cGMP TR-FRET; 0% at EC30 CNP, 100% saturating CNP. activation, % at 10 µM. 370,000 tested, 0.11% active. AID 1920062;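 active = activation at 10 µM reaching about 35% in either raw or pattern-adjusted values, limit read from the data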
ASAP1 GAP inh = blocks human ASAP1-stimulated Arf1 GTP hydrolysis. Q9ULH1. GDP FP detection. inhibition, % at 16.5 µM. 360,000 tested, 0.19% active. AID 624377; in the data active = inhibition above about 25%;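 note: 0% = vehicle with enzyme and substrate and 100% = no enzyme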
CTSL1 counter = cathepsin L1 inhibition, PFM18AAP counter-screen; recombinant F. hepatica cathepsin L1, Z-Leu-Arg-MCA fluorescence; inhibition, % at 5.96 µM; 300,000 tested, 0.49% active;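 active = inhibition above the mean of all tested compounds plus 3 SD, set per screening campaign, cut at about 17% in these data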;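 note: 0% = plate median of test compound wells and 100% = 1 µM Z-Phe-Ala-diazomethylketone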
Starred values were filed as active, the others as inactive; x = not tested or not shown. Most compounds without a hit are left out; they make up all but 1.2% or so of the library.

SMILES	ARFGAP1 inhibitor	GC-A act	core dimer inh	NPR2 activator	ASAP1 GAP inh	CTSL1 counter
Cc1ccc(N2C(=O)C(Cl)=C(N3CCN(C)CC3)C2=O)c(C)c1	-2	-3	-3	2	6	27*
O=C(O)/C=C/C(=O)N1N=C(c2ccco2)CC1c1ccco1 (stereo not given)	-3	-5	-3	3	3	35*
CN(C)S(=O)(=O)c1ccc(NC(=O)Cc2ccc(S(=O)(=O)N3CCOCC3)s2)cc1	-2	5	49*	-1	7	-5
c1ccc(Nc2scc(-c3ccccc3)[n+]2Cc2ccco2)cc1	0	-2	-6	-3	5	0
Cc1cc(N(CN2CCCC2=O)C(=O)c2ccc(OC(C)C)cc2)no1	-5	-1	-1	2	-5	19*
Nc1cc(=O)[nH]c(SCC(=O)N2N=C(c3ccc(Cl)cc3)CC2c2ccco2)n1 (stereo not given)	-5	-5	49*	0	-3	-2
O=C(Nc1cccc(S(=O)(=O)NCc2ccco2)c1)c1cc(-c2ccc(F)cc2)nc2ccccc12	8	2	8	-3	7	-1
O=c1oc2ccccc2nc1/C=C(O)/C=C\c1ccccc1	8	4	50*	-5	6	-6
CCN(CC)Cc1c(O)ccc2c(=O)c(-c3ccccc3Cl)coc12	6	8	8	4	14	1
O=C(CSc1nc2ccccc2n1CC(=O)N1CCCC1)N1CCN(C(=O)c2ccco2)CC1	1	2	8	2	14	27*
CC#CCN1c2ccccc2[C@]23C[C@@H](C(=O)OC)N(C(=O)NC4CCCCC4)C2=NC(C(=O)OC)=C(C(=O)OC)[C@H]13	3	-7	9	-7	15	1
C=CCn1c(Cc2ccccc2)n[nH]c1=S	6	0	2	0	6	0
Cc1ccc(-n2nnc3c(=O)oc4ccccc4c32)cc1	1	-3	6	39*	4	-1
O=C(OC(C(=O)NCc1cccs1)c1ccccn1)c1cccs1 (stereo not given)	-4	5	1	4	3	-37
N/C(=N\OS(=O)(=O)c1ccc2ccccc2c1)c1ccncc1	-13	0	-1	3	-4	43*
CCOC(=O)c1sc(NC(=O)c2cccnc2)c(C#N)c1C	-1	-1	-4	-10	-2	1
Cc1ccc(N=C2NC(=O)/C(=C/C=C/c3ccco3)S2)cc1	-1	-10	59*	-1	15	0
O=C(Nc1ccc(S(=O)(=O)Nc2nccs2)cc1)c1nn(-c2ccccc2)ccc1=O	1	0	63*	-2	-1	3
Cc1cccc2sc(N(CCN3CCOCC3)C(=O)CCS(=O)(=O)c3ccccc3)nc12	0	-13	2	-19	7	17*
O=C(c1ccc(Cl)c(S(=O)(=O)N2CCCCC2)c1)N1CCN(c2ccccc2)CC1	7	0	6	0	0	0
O=C1C(Cl)=C(N2CCCCCC2)C(=O)N1c1ccccc1	-2	-8	3	-3	5	19*
COc1ccc(-c2ccccc2)cc1NC(=O)C1(C)CCN1C(=O)C(C)C (stereo not given)	3	-4	x	-6	3	x
Cn1nnnc1SCC(=O)NCc1ccco1	1	3	-2	3	7	0
COc1ccc(-n2c(CN3CCN(c4ccccc4)CC3)nc3ccc([N+](=O)[O-])cc3c2=O)c(OC)c1	3	-5	22	-1	3	1
CN(C(=O)CCc1nc(-c2ccccc2F)no1)c1ccccc1	1	-4	2	-4	-6	37*
SMILES	ARFGAP1 inhibitor	GC-A act	core dimer inh	NPR2 activator	ASAP1 GAP inh	CTSL1 counter
Cc1cc(OCC(=O)Nc2ccncc2)ccc1Cl	-1	0	3	1	5	0
C/C(CC(=O)Nc1ccc(Cl)c(Cl)c1)=N\NC(N)=S	-2	-5	-4	-7	6	30*
CCN=C1S/C(=C/c2ccc(-c3ccc(F)cc3)o2)C(=O)N1CC	7	0	-2	3	-1	18*
CCOC(=O)/C=c1\s/c(=C\c2ccc(C(F)(F)F)cc2)c(=O)n1CC(=O)NCc1ccco1	3	-4	54*	-5	12	-5
CCOc1ccccc1NC(=O)CSc1ncnc2c1oc1ccccc12	-14	-3	0	3	4	4
Cc1c(Nc2cc(Cl)c3nonc3c2[N+](=O)[O-])c(=O)n(-c2ccccc2)n1C	-8	15	x	37*	-4	x
C=CCOCCN(C)C1=NS(=O)(=O)c2cc([N+](=O)[O-])ccc21	-10	4	-1	4	11	-2
COc1cccc(N2CC(C(=O)Nc3nnc(SCc4ccccn4)s3)CC2=O)c1 (stereo not given)	0	-4	5	0	3	1
O=C(/C=C/c1ccco1)N(Cc1ccccc1)C1CCS(=O)(=O)C1 (stereo not given)	-3	-3	5	-2	-2	8
O=C(C[n+]1cccc(C(=O)Nc2ccccc2)c1)c1ccc([N+](=O)[O-])cc1	-3	2	-4	-5	5	6
COC(C[C@@H]1O[C@@H]1[C@@H](O)[C@H](C)OCc1ccccc1)OC	4	1	x	2	11	x
Cc1ccccc1Cn1nnc2c1C(=O)c1ccccc1C2=O	-14	-3	3	3	-1	25*
COC(=O)c1ccc2nc(-c3ccc(C)cc3)c(Cc3cccc(F)c3)n2c1	6	32	x	46*	-3	x
Nc1nnc(SCC(=O)Nc2cccnc2Cl)s1	14	1	-12	-1	3	1
CC(C)C[C@H](NC(=O)OC(C)(C)C)c1nnc(SCC(=O)Nc2ccc(Br)cc2)o1	12	-3	3	-8	3	99*
O=C(Cn1cnc2ccccc21)c1ccccc1	14	3	x	2	10	x
C=CCn1c(CSc2ccccc2[N+](=O)[O-])n[nH]c1=S	-9	-14	65*	-8	12	0
COc1cccc(C2=NOC(C(=O)NCC3CCCO3)C2)c1 (stereo not given)	13	0	3	4	5	2
Cc1cc(SCC(=O)c2cccc([N+](=O)[O-])c2)nc(=O)[nH]1	x	x	71*	x	x	-2
O=C(CSc1ncnc2c1oc1ccccc12)Nc1ccccc1F	6	63*	-1	16	3	-1
CC(=O)Nc1sc2c(c1C(N)=O)CCCC2	4	7	-1	-6	-2	1
CC(C)(C)C(=O)COC(=O)c1c2c(nc3ccccc13)CCC2	-8	1	54*	2	0	5
